Legend:
[1] = folding enthalpy; higher = less favourable; fluorescence melt of hairpins on a sequencing array, two-state fit; conditions: sodium 0.088 M
Summary of the method: (§1)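 To match UV melts, fitted temperatures were raised by 9.35 °C. These fits were bootstrapped two-state models that gave melting temperature and folding enthalpy, combined by inverse variance over four replicates. The input was normalised Cy3 fluorescence of library hairpins with annealed Cy3 and quencher oligos on a sequenced MiSeq flow cell, imaged in 50 mM Na-HEPES pH 8.0, 25 mM NaCl in 2.5 °C steps up to 60 °C.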

[2] = melting temperature; fluorescence melt of hairpins on a sequencing array, two-state fit, raised by 9.35 °C to match UV melts; conditions: sodium 0.088 M
Summary of the method: as §1

| Sequence | folding enthalpy [1] [kJ/mol] | Tm [2] [°C] |
| --- | --- | --- |
| GAGTAACGAAAGTTTCTC (((.(((....))).))) | -126 | 40.3 |
| GAGTAAGGAAACTTACCC (.(((((....))))).) | -61.1 | 28.4 |
| GAGTACCCGAAAGGGCTC (((..(((....)))))) | -63.9 | 32.4 |
| GAGTACGAAAGTAAACTC ((((((....)))..))) | -109 | 35.9 |
| GAGTACGAAAGTAATCTC ((((((....)))..))) | -114 | 42.5 |
| GAGTACGAAAGTACACTC ((((((....)))..))) | -67.7 | 48.3 |
| GAGTACGAAAGTACCCTC ((((((....)))..))) | -55.2 | 38.6 |
| GAGTACGAAAGTAGACTC ((((((....)))..))) | -70.4 | 35.8 |
| GAGTACGAAAGTATACTC ((((((....)))..))) | -82.3 | 34.4 |
| GAGTACGGAAACGTACCC (.(((((....))))).) | -65 | 42.2 |
| GAGTAGCGAAAGCTTCTC (((.(((....))).))) | -111 | 47.2 |
| GAGTAGGAAACTACTC ((((((....)))))) | -126 | 51.1 |
| GAGTAGGCGAAAGCCCTC (((..(((....)))))) | -45.3 | 35.4 |
| GAGTAGGGAAACCTACTC (((((((....))))))) | -195 | 57 |
| GAGTAGGGAAACTTACTC (((((.(....).))))) | -107 | 35.5 |
| GAGTATGCGAAAGCACTC (((..(((....)))))) | -62.2 | 38.8 |
| GAGTATGGAAACATACTC (((((((....))))))) | -157 | 54.4 |
| GAGTCACGAAAGTGCCTC (((.(((....))).))) | -98.4 | 50 |
| GAGTCACGAAAGTGGCTC (((.(((....))).))) | -165 | 64.7 |
| GAGTCCGAAAGGAACTC ((((((....))).))) | -116 | 50.7 |
| GAGTCCGAAAGGATCCTC ((((((....)))..))) | -50.7 | 34.1 |
| GAGTCCGGAAACGGACCC (.(((((....))))).) | -39.4 | 46.2 |
| GAGTCCGGAAACGGGTTC ((..(((....)))..)) | -67.2 | 33.6 |

| Sequence | folding enthalpy [1] [kJ/mol] | Tm [2] [°C] |
| --- | --- | --- |
| GAGTCGCCGAAAGGCCTC (((..(((....)))))) | -51.1 | 29.3 |
| GAGTCGGGAAACCGGTTC ((..(((....)))..)) | -65.1 | 32.8 |
| GAGTCGGGAAACTGGCTC (((.(.(....).).))) | -108 | 43.4 |
| GAGTGAGAAATCACTC ((((((....)))))) | -144 | 53.7 |
| GAGTGAGCGAAAGCTCTC (((..(((....)))))) | -37.7 | 32.9 |
| GAGTGAGGAAACCCACTC (((((.(....).))))) | -142 | 44.5 |
| GAGTGCCGAAAGGCCTC (((.(((....)))))) | -73.9 | 56.8 |
| GAGTGCGAAAGCAAACTC ((((((....)))..))) | -87.1 | 47.2 |
| GAGTGCGAAAGCACCTC ((((((....))).))) | -43.1 | 54.8 |
| GAGTGCGAAAGCATGCTC ((((((....)))..))) | -62.8 | 43.4 |
| GAGTGCGGAAACGCGCTC (((.(((....))).))) | -133 | 66.1 |
| GAGTGGGGAAACCCGCTC (((.(((....))).))) | -150 | 55.6 |
| GAGTTAGCGAAAGCTCTC (((..(((....)))))) | -48.2 | 35.1 |
| GAGTTAGGAAACCAACTC (((((.(....).))))) | -136 | 35.4 |
| GAGTTAGGAAACTAACCC (.(((((....))))).) | -72.6 | 30.4 |
| GAGTTAGGAAACTAATTC ((.((((....)))).)) | -100 | 27.9 |
| GAGTTCCCGAAAGGGCTC (((..(((....)))))) | -76.4 | 34.1 |
| GAGTTGAAAAACTC (((((....))))) | -92.2 | 44.7 |
| GAGTTTGGAAACAAATTC ((.((((....)))).)) | -120 | 35.8 |
| GATAAACGAAAGTTGATC (((.(((....))).))) | -97.7 | 39.4 |
| GATAAAGCGAAAGCTATC (((..(((....)))))) | -59.4 | 33.1 |
| GATAACCCGAAAGGGATC (((..(((....)))))) | -74.6 | 28.9 |
| GATAACCGAAAGGTAATC (((.(((....))).))) | -88.6 | 40.2 |

| Sequence | folding enthalpy [1] [kJ/mol] | Tm [2] [°C] |
| --- | --- | --- |
| GATAACCGAAAGGTATC (((.(((....)))))) | -72.9 | 38.9 |
| GATAACGCGAAAGCGATC (((..(((....)))))) | -42.5 | 24.1 |
| GATAATGGAAACATTATC (((((((....))))))) | -184 | 48.4 |
| GATACAGGAAACTGTACC (.(((((....))))).) | -64.3 | 31.1 |
| GATACAGGAAACTGTGTC ((.((((....)))).)) | -108 | 44.9 |
| GATACCCGAAAGGGCATC (((.(((....))).))) | -78.5 | 49.5 |
| GATACCGAAAGGTATATC ((((((....)))..))) | -68.4 | 45.2 |
| GATACCGAAAGGTCATC ((((((....))).))) | -71.3 | 35.6 |
| GATACCGAAAGGTGAATC ((((((....)))..))) | -52.8 | 27.2 |
| GATACCGAAAGGTGTATC ((((((....)))..))) | -61.9 | 35.9 |
| GATACCGAAAGGTTAATC ((((((....)))..))) | -46.5 | 25.3 |
| GATACCGAAAGGTTGATC ((((((....)))..))) | -56.9 | 31.4 |
| GATACCGGAAACGGTGTC ((.((((....)))).)) | -120 | 52.1 |
| GATACGCGAAAGCGAATC (((.(((....))).))) | -90.4 | 49.4 |
| GATACGGGAAACCGCATC (((.(((....))).))) | -104 | 41.4 |
| GATACGGGAAACCGTACC (.(((((....))))).) | -65.6 | 32.1 |
| GATACGGGAAACCGTGTC ((.((((....)))).)) | -129 | 49.2 |
| GATACGGGAAACTGTGTC ((.((.(....).)).)) | -83.9 | 33.6 |
| GATACTGGAAACAGTACC (.(((((....))))).) | -65.7 | 33.1 |
| GATAGAGGAAACCCTATC (((((.(....).))))) | -85 | 30.8 |
| GATAGAGGAAACTCTACC (.(((((....))))).) | -52.8 | 23.5 |
| GATAGCGAAAGCTAAATC ((((((....)))..))) | -37.3 | 27.7 |
